ADAM10 inh – inhibitors of human ADAM10. O14672. recombinant ADAM10, EDANS/DABCYL FRET peptide cleavage, 3 h. inhibition, % at 7 µM. 0.62% of 370,000 active;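 active = inhibition above a per-campaign cutoff equal to the mean of compounds falling between control-based bounds plus 3 SD, cut at about 20% in these data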;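 note: 0% = DMSO wells while the 100% control is not disclosed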
MPTP inh – inhibitors of mitochondrial permeability transition pore; 1.4% of 360,000 active; isolated mouse mitochondria, Ca2+ swelling absorbance, 30 min; inhibition, % at 10 µM; AID 602449;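 active = inhibition of 50% or more, scaled per plate between neutral and stimulator controls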;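 note: 0% = DMSO wells given calcium and 100% = 1 mM EGTA wells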
SKN-1 block – C. elegans SKN-1 inhibition; C. elegans VP596 Pgst-4::GFP/RFP ratio, acrylamide-induced, 24 h; inhibition, % at 21.8 µM; 0.49% of 360,000 active;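 active = interference check ratio from 0.5 to 1.5 plus GFP to RFP signal ratio inhibition reaching or exceeding a fixed threshold, cut at about 30% in these data, passing the limit was not always enough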
ADAM17 inh – ADAM17 inhibition, QFRET primary screen; AID 720648; inhibition, % at 6.95 µM; recombinant ADAM17, EDANS/DABCYL FRET peptide cleavage; 0.83% of 370,000 active; P78536;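 active = inhibition above the mean of compounds lying between control limits plus 3 SD, set per campaign, cut at about 8.5% in these data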;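 note: 0% = DMSO-only wells as the low control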
Target sequence (P78536 215-824 limits assumed): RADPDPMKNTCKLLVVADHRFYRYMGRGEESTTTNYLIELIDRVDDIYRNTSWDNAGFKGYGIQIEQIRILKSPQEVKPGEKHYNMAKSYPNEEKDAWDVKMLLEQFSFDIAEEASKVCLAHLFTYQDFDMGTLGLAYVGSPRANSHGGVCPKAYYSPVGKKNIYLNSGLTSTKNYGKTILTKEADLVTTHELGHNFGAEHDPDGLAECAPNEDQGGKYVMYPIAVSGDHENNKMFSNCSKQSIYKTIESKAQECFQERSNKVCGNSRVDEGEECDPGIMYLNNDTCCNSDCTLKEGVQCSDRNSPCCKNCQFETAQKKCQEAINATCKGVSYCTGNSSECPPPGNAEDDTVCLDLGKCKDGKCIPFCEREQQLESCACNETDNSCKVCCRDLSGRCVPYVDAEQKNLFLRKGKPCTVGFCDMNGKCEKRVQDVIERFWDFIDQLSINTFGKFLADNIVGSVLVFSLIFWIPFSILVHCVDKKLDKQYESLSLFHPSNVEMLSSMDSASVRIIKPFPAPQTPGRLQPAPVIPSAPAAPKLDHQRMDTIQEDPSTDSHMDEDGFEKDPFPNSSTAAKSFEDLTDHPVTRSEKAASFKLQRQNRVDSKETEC
NR3A LBD binder – NR3A (human) ligand-binding domain modulation; NR3A LBD differential scanning fluorimetry, Tm shift; 0% = protein alone, 100% = glycine-bound protein; Tm shift relative to glycine control, % at 25 µM; 2.5% of 340,000 active; AID 1259313;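 active = melting temperature shift of at least 10% of the positive control shift, at one fixed dose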
MT1-MMP act inh – blocks activation of human MT1-MMP; 0.061% of 360,000 active; GFP/RFP ratio change, % at 20 µM; HT1080 RFP-PRO-GFP cells, GFP/RFP ratio fluorescence, overnight; percent of plate control window, DMSO zero; P50281;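 active = GFP/RFP ratio change of at least 30% with cell ATP level not reduced by more than half and red fluorescence within 50% of control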
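Material: RFP-PRO-GFP reporter HT1080 cells. Dosing: single-point 20 µM compound, 1% DMSO. Controls: DMSO and RFP-L50D-GFP cell wells. Timing: cells overnight before dosing, compound overnight, 37 °C, 5% CO2. Measure: GFP/RFP fluorescence ratio.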
MPTP counter – membrane potential counter-screen of mitochondrial pore inhibitors; shares compounds with MPTP inh; isolated mitochondria, Rhodamine 123 fluorescence; inhibition, % at 10 µM; 78% of 5,000 active; AID 624504; in the data active = inhibition above about 22%;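 note: 0% = DMSO vehicle and 100% = positive control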
The depositor's hits bear a star; i = inactive; / = not tested or not shown. Most compounds without a hit are left out; they make up all but 4.7% or so of the library.

SMILES | ADAM10 inh | MPTP inh | SKN-1 block | ADAM17 inh | NR3A LBD binder | MT1-MMP act inh | MPTP counter
CCOC(=O)c1c(NC(=O)CSc2ncnc3ccccc23)sc(C(C)=O)c1C | -1.5 | 57.8* | 15.7 | -6.1 | -4.8 | -7.9 | 4.4
COC(=O)c1cc(NC(=O)c2cc(-c3ccc(C(F)(F)F)cc3)oc2C(F)(F)F)ccc1N1CCOCC1 | -0.3 | 88.2* | 1.3 | -5.2 | 1.2 | -2.8 | 68.5*
COCc1n[nH]c(=S)n1-c1cccc2ccccc12 | 4.0 | -1.9 | -10.0 | 1.8 | -0.5 | 1.0 | /
O=S(=O)(c1ccc(Cl)cc1)n1ccc(-c2cccc(OCc3c(F)cccc3Cl)c2)n1 | 8.2 | 0.6 | 4.5 | -2.6 | 1.9 | -2.5 | /
O=CNCC(=O)NC1CCCCCC1 | -2.1 | 0.2 | 11.8 | 8.5 | 0.3 | -3.7 | /
O=C(NCCCn1ccnc1)Nc1ccc(Cl)c(Cl)c1 | 3.5 | 79.0* | -3.7 | 1.8 | 3.8 | 3.3 | 88.0*
COC(=O)c1sccc1NC(=O)Nc1ccc(C)c(C)c1 | 6.0 | -0.9 | 9.9 | 6.1 | -12.1 | -5.5 | /
Cc1ccc(C)c(S(=O)(=O)C(C#N)c2nc3ccccc3nc2N2CCOCC2)c1 (configuration not stated) | 1.2 | 53.1* | -16.1 | -4.7 | -1.7 | -2.3 | 73.2*
NC(=S)NNC(=O)Nc1ccc(Cl)c(Cl)c1 | -1.9 | 72.3* | -0.2 | 0.4 | 6.3 | 0.4 | 69.9*
O=[N+]([O-])c1ccc(NC(=S)NCCc2ccccc2)cc1 | 12.4 | 86.6* | -1.9 | 2.3 | 34.6* | 0.3 | 88.2*
Cc1cc(C)cc(N(CCC#N)C(=O)COC(=O)CN2C(=O)NC(C)(C)C2=O)c1 | -4.7 | -1.1 | 17.2 | -5.3 | 2.0 | 6.5 | /
CCCCCCc1cc2cc(C(=O)OCC)c(=O)oc2cc1O | -220.6 | 92.8* | -2.2 | -52.7 | -3.0 | -11.4 | 87.0*
NC(=O)c1c(-c2ccc(Cl)cc2Cl)csc1NC(=O)Cc1ccccc1 | -4.3 | 103.4* | 9.8 | -2.8 | -0.7 | -18.6 | 89.8*
CCCN(Cc1cc2cccc(C)c2[nH]c1=O)C(=O)c1cccc(OC)c1 | -30.6 | 7.0 | -1.3 | -15.6 | 0.7 | 1.2 | /
Cc1ccc(N2C(=O)CC(C3CCCO3)C2=O)cc1 (configuration not stated) | 6.3 | -0.5 | 4.8 | -1.0 | -7.1 | 0.0 | /
CCOc1ccc(C(=O)Nc2ccc(N3CCN(C(C)=O)CC3)cc2)cc1[N+](=O)[O-] | -6.3 | 3.0 | -2.8 | -0.2 | -1.7 | 1.5 | /
Cc1ccc(NC(=O)c2cc(-c3cccc(O)c3)on2)cc1C | 1.2 | 104.7* | -3.7 | 4.7 | 3.8 | 0.7 | 20.4*
NS(=O)(=O)c1ccc(NC(=S)NC2CCCCCC2)cc1 | 12.5 | -0.4 | 7.7 | 4.3 | -8.9 | 1.5 | /
CC1CC(=O)Nc2ccccc2N1 (configuration not stated) | -10.9 | 0.9 | -0.1 | 0.0 | -1.0 | 1.5 | /
CCCCSc1nsc(NC(C)=O)n1 | 5.8 | 1.0 | -26.6 | 1.5 | 2.6 | -3.5 | /
Oc1cccc2c(-c3nn[nH]n3)ccnc12 | 6.0 | -0.5 | 10.4 | 1.6 | -0.2 | 4.0 | /
CCCN(C(=O)COC(=O)CCOc1ccccc1C)c1c(N)n(Cc2ccccc2)c(=O)[nH]c1=O | 2.2 | -0.9 | 8.1 | -3.7 | 0.9 | -4.6 | /
CC1Oc2ccccc2C=C1/C=N/NC(=O)c1ccccc1O (configuration not stated) | -73.3 | 89.8* | 6.5 | -28.1 | 12.8* | -0.5 | 72.0*
N=c1c2c(-c3ccccc3)c(-c3ccccc3)n(Cc3ccco3)c2ncn1CCCN1CCOCC1 | -5.1 | 71.2* | -7.2 | -4.0 | -1.8 | 7.6 | -3.9
CCC(C)Nc1nc(OCC(F)(F)F)nc(OCC(F)(F)F)n1 (configuration not stated) | -2.8 | -1.1 | 5.2 | -2.1 | -7.2 | 3.4 | /
CC(C)Cc1ccc(C(C)C(=O)Nc2cccnc2)cc1 (configuration not stated) | -6.3 | 84.9* | 7.2 | -1.5 | 0.8 | 5.0 | 79.2*
Cc1cc(S(=O)(=O)N(Cc2ccc(F)cc2)CC2CCCO2)ccc1-n1cnnn1 (configuration not stated) | -0.7 | 0.4 | 2.0 | -2.3 | 1.6 | 0.1 | /
